Results published in PMC5817915 (European journal of medicinal chemistry, 2017).
Where a name gives a salt, the structure may show the parent alone.

What was measured:
[1] = biological target: T1, PTP1B (Homo sapiens, UniProt P18031); assay: In vitro dephosphorylation assay, phosphate sensor reagent, p-NPP substrate; format: biochemical; conditions: from IC50 values of Table 2
T1 sequence (P18031 1-435): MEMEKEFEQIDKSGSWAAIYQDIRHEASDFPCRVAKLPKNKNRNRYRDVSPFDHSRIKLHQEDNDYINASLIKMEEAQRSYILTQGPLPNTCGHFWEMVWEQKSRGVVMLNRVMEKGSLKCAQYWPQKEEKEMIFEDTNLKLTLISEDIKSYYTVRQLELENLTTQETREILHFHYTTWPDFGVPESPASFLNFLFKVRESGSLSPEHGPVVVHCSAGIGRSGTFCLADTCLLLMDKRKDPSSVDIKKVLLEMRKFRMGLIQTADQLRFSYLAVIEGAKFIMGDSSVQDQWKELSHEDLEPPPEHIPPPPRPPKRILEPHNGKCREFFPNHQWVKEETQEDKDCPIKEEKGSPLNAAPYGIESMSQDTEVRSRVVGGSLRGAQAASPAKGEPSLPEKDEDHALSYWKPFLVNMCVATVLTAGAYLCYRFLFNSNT
In short: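 Human recombinant PTPRZ1 and PTP1B, each at 0.1 μM, tested against test compound at 0.001–100 μM with p-NPP as substrate. Released inorganic phosphate was detected with a phosphate sensor reagent as a fluorescence increase (excitation 430 nm, emission 450 nm). IC50 values were calculated for each enzyme, and selectivity was judged by comparing the PTPRZ1 and PTP1B IC50s.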

[2] = biological target: PTPRZ1 (Homo sapiens, UniProt P23471); assay: In vitro dephosphorylation assay, phosphate sensor reagent, p-NPP substrate; format: biochemical; conditions: for inhibition at 1 µM: read-out: inhibition of the phosphatase activity of PTPRZ1
In short: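 Single-concentration screen: human recombinant PTPRZ1 (0.1 μM) incubated with test compound at 1.0 μM and p-NPP substrate. Phosphate release was detected with a phosphate sensor reagent by fluorescence (excitation 430 nm, emission 450 nm) and expressed as percent inhibition of phosphatase activity.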

[3] = system: HeLa cells; assay: Total tyrosine phosphorylation ELISA; format: cell-based; conditions: at any of 0.1, 1.0 and 10.0 μM
In short: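 HeLa cells in RPMI-1640 with 10% FBS were seeded at 2 × 10^4 cells/well in triplicate and serum-starved 24 h. They were then treated 10 min with test compound at 0.1, 1.0 or 10.0 μM, with 0.25% DMSO as vehicle control and EGF (50 ng/mL, 10 min) as positive control. Total phosphotyrosine was measured with a tyrosine phosphorylation ELISA kit and compared with vehicle.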

[4] = In vivo permeability study, GC-MS detection in plasma and brain; conditions: mice, 1h post-gavage, 60 mg/kg
In short: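 Mice were dosed by oral gavage at 60 mg/kg and killed 1 h later; brain and plasma were collected. Brain (50–100 mg) was bead-homogenised in ethyl acetate, then the supernatant was dried and taken up in heptane. Plasma (100 μL) was precipitated with 3 volumes of cold methanol at -2 °C for 20 min, dried and reconstituted in heptane. Samples were analysed by GC-MS (EI 70 eV), quantifying the extracted ion at m/z 191.0137 (LOQ ~70 ng/mL).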

[5] = system: alcohol-induced reward; conditions: mice; cited from earlier work
[6] = system: PC12 cells; assay: Amphetamine-induced toxicity, cell viability by MTT; format: cell-based, Rat; conditions: amphetamine 1 mM, compound 1.0 μM, 24 hours
In short: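 Rat PC12 cells grown in RPMI-1640 with 10% FBS, seeded at 10^4 cells/well, then co-incubated with amphetamine (1.0 mM) and test compound (1.0 μM). For MTT, cells were PBS-washed and given fresh medium with MTT (5 mg/mL stock) for 4 h. Formazan was dissolved in DMSO with 10 min shaking at RT, and absorbance read at 570 nm. Data are mean ± S.E.M., analysed by one-way ANOVA with Tukey post-hoc.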

[7] = system: TrkA (Tyr490); assay: Western blot of TrkA phosphorylation in SH-SY5Y cells; format: cell-based, human; conditions: SH-SY5Y cells, 1.0, 5.0 and 10.0 μM, 20 minutes
In short: (§1)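 Human SH-SY5Y cells, grown in EMEM/F12 (1:1) with 10% FBS at 37 °C and 5% CO2, were switched to serum-free medium just before treatment. They were then exposed to test compound (1.0, 5.0, 10.0 μM) or DMSO vehicle for 20 min and lysed in Tris-HCl pH 7.5/Triton buffer with phosphatase and protease inhibitors. Lysate (20 μg protein) was run on SDS-PAGE and blotted to PVDF. Blots were probed for phospho-TrkA (Y490) or phospho-ALK (Y1278), reprobed for total TrkA or ALK, and detected by ECL. Densitometry data are mean ± S.E.M., analysed by one-way ANOVA with Tukey post-hoc.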

[8] = system: ALK (Tyr1278); assay: Western blot of ALK phosphorylation in SH-SY5Y cells; format: cell-based, human; conditions: SH-SY5Y cells, 1.0, 5.0 and 10.0 μM, 20 minutes
In short: as §1

PTPRZ1, sequence (P23471 25-2315): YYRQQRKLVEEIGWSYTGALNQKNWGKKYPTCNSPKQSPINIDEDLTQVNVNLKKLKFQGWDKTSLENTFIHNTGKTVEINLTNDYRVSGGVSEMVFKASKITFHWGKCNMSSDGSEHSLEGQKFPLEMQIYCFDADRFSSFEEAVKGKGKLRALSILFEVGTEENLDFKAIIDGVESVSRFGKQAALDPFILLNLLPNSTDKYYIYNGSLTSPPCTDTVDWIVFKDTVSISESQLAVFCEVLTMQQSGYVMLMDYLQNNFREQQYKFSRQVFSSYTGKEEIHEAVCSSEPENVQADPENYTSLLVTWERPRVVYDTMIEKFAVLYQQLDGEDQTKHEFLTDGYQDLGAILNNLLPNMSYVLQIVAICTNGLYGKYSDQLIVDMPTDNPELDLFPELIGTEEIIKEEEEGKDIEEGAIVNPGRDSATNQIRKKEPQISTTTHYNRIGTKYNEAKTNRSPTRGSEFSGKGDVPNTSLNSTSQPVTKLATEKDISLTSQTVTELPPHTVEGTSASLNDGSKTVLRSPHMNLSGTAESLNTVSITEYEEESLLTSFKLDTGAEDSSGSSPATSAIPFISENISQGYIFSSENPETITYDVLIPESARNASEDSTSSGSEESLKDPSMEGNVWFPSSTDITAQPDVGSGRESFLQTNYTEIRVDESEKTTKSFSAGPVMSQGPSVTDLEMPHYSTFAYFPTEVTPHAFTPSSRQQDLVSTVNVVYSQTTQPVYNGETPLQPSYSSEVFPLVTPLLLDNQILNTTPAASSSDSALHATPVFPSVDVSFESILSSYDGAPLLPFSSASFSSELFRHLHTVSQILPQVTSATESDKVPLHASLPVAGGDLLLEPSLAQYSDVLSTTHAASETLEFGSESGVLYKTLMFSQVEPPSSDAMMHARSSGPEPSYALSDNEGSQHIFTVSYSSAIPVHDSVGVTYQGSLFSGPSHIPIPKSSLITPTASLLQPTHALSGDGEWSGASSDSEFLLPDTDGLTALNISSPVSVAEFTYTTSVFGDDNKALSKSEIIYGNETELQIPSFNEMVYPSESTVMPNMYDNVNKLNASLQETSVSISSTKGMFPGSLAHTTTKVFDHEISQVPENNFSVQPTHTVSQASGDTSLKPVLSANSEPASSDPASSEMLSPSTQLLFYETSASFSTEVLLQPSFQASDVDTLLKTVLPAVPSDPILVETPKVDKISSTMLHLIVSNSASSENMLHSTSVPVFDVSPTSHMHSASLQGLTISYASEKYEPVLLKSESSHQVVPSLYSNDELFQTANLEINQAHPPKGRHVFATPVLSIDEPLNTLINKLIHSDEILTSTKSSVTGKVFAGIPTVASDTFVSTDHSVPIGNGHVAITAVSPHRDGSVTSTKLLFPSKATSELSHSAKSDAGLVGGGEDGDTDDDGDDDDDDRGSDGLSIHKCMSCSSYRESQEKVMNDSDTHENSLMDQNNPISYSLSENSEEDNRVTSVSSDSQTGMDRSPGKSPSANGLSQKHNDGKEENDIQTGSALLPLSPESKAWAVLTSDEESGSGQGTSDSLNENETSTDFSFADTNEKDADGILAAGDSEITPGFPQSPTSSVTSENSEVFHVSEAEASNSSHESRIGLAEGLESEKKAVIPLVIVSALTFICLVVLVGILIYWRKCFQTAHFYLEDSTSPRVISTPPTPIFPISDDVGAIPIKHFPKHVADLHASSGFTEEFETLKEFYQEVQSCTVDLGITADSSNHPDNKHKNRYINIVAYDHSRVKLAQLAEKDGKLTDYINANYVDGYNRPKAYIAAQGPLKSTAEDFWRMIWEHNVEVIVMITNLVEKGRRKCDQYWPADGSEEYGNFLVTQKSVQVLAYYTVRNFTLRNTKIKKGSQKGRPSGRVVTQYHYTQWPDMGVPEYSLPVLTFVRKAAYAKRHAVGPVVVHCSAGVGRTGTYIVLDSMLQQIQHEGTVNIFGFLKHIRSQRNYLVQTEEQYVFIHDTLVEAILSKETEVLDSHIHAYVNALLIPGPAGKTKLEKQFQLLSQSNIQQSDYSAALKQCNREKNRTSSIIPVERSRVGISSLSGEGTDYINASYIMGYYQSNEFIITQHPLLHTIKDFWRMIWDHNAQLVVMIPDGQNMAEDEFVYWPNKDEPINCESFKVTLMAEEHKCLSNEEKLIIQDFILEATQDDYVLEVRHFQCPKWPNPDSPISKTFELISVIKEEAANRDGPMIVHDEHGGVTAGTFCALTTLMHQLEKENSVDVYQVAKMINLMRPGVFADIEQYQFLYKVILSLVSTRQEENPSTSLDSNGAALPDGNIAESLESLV

Structure (SMILES) | selectivity PTPRZ1 versus PTP1B [1] | inhibition at 1 µM [2] [%] | increase of Phospho-Tyr levels [3] [%] | other results
O=C(Cc1ccc(SC(F)(F)F)cc1)NCc1ccc(SC(F)(F)F)cc1 [4c, N-(4-((Trifluoromethyl)thio)benzyl)-2-(4-((trifluoromethyl)thio)phenyl)acetamide] | remarkable selectivity against PTP1B |  |  | 
O=C(Cc1ccc(S(=O)(=O)C(F)(F)F)cc1)Nc1ccc(S(=O)(=O)C(F)(F)F)cc1 [5b, N,2-bis(4-((trifluoromethyl)sulfonyl)phenyl)acetamide] |  | ≥ 10 |  | 
O=S(=O)(c1ccc(COc2ccc(S(=O)(=O)C(F)(F)F)cc2)cc1)C(F)(F)F [compound 1, 1-((Trifluoromethyl)sulfonyl)-4-((4-((trifluoromethyl)sulfonyl)benzyl)oxy)benzene, reference compound] |  |  |  | PTPRZ1 phosphatase activity inhibition [2]: failed to inhibit PTPRZ1 phosphatase activity
FC(F)(F)Sc1ccc(CN(Cc2ccc(SC(F)(F)F)cc2)Cc2ccc(SC(F)(F)F)cc2)cc1 [compound 13, tris(4-((trifluoromethyl)thio)benzyl)amine] |  |  | ≥ 10 | 

Second part, led by results:

selectivity PTPRZ1 versus PTP1B [1] | inhibition at 1 µM [2] [%] | Structure (SMILES) | increase of Phospho-Tyr levels [3] [%] | other results
strongly and selectively inhibit PTPRZ1 | ≥ 10 | FC(F)(F)Sc1ccc(COc2ccc(SC(F)(F)F)cc2)cc1 [10a, (Trifluoromethyl)(4-((4-((trifluoromethyl)thio)benzyl)oxy)phenyl)sulfane] | ≥ 10 | ability to cross the BBB [4]: can cross the BBB; effect on alcohol-induced reward [5]: completely blocked alcohol-induced reward in mice; effect on amphetamine-induced loss of PC12 cell viability [6]: significantly prevented amphetamine-induced loss of PC12 cell viability; increase of tyrosine phosphorylation of TrkA [7]: 2–3 fold
strongly and selectively inhibit PTPRZ1 | ≥ 10 | FC(F)(F)Sc1ccc(CNCc2ccc(SC(F)(F)F)cc2)cc1 [12b, Bis(4-((trifluoromethyl)thio)benzyl)amine hydrochloride] |  | increase in phosphorylation of ALK 140 kDa isoform [8]: 2 fold; effect on amphetamine-induced loss of PC12 cell viability [6]: the same trend was observed; increase of tyrosine phosphorylation of TrkA [7]: 2–3 fold
 | ≥ 10 | FC(F)(F)Sc1ccc(NCc2ccccc2)cc1 [12d, N-benzyl-4-((trifluoromethyl)thio)aniline] | ≥ 10 | 
